Assay results from ChEMBL document CHEMBL1240345 (Nat Chem Biol, 2009).
pIC50: −log10 of the molar value. One block for each compound: values may come before it. Active and inactive are the calls of the source. The rule behind the calls is not given here.

How the values were obtained:
[1] = biological target: T1, Tyrosine-protein phosphatase non-receptor type 1 (Homo sapiens, UniProt P18031); assay: Inhibition of PTP1B
T1 sequence (P18031 whole entry): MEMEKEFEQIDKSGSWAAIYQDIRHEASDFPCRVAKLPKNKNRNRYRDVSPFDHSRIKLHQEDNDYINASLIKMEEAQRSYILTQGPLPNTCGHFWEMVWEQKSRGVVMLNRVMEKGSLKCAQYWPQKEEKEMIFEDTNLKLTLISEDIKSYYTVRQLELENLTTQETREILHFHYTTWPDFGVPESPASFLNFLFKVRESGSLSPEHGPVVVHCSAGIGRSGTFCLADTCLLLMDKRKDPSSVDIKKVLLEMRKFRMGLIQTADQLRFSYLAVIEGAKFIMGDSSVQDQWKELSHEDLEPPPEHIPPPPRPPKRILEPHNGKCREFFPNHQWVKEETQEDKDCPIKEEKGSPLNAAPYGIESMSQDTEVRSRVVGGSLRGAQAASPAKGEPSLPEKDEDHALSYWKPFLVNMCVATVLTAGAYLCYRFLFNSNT

[2] = organism: Danio rerio; assay: Increase in cardiac hand2 expression in 10-somite stage Tg(dusp:EGFP)pt6 zebrafish embryo; format: functional
[3] = organism: Danio rerio; assay: Inhibition of dusp1 gene expression in Tg(dusp:EGFP)pt6 zebrafish embryos; format: functional; details: Embryo
[4] = biological target: T2, Dual specificity protein phosphatase 6 (Homo sapiens) (UniProt Q16828); assay: Inhibition of Dusp6 in 1-somite stage Tg(dusp:EGFP)pt6 zebrafish assessed as increase in dusp6 FGF target gene expression in rhombomere 4 at 10 uM by RT-PCR
T2 sequence (whole entry): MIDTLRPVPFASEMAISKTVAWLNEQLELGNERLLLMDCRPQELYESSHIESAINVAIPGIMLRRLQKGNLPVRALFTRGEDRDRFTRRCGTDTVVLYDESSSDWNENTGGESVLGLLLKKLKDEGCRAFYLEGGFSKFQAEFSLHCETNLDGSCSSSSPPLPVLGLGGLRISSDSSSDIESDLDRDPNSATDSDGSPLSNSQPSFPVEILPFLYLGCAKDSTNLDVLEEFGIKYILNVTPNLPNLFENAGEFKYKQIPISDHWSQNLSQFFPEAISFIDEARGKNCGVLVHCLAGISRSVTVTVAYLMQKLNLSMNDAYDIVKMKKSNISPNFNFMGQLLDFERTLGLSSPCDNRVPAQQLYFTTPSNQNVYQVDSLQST

[5] = biological target: T2, Dual specificity protein phosphatase 6 (Homo sapiens); assay: Inhibition of Dusp6 in 1-somite stage Tg(dusp:EGFP)pt6 zebrafish assessed as increase in dusp6 FGF target gene expression in tailbud at 10 uM by RT-PCR
[6] = biological target: T3, M-phase inducer phosphatase 2 (Homo sapiens, UniProt P30305); assay: Inhibition of Cdc25B
T3 sequence (P30305 whole entry): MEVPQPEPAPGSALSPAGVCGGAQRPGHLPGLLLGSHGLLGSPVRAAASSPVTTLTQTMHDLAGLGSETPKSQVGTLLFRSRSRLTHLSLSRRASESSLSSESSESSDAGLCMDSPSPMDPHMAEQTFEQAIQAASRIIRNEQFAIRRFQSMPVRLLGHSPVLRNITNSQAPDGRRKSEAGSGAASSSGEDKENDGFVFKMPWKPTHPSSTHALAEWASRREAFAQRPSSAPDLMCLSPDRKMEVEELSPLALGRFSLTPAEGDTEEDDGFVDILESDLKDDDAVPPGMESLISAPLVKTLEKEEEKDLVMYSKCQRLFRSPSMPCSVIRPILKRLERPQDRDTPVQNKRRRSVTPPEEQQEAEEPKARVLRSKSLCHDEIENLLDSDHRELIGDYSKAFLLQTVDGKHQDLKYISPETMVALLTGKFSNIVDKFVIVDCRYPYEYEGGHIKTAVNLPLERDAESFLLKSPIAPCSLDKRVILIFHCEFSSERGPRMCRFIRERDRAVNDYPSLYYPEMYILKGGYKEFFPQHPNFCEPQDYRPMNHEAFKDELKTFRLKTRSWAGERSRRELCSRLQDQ

[7] = biological target: T2, Dual specificity protein phosphatase 6 (Homo sapiens); assay: Inhibition of Dusp6 in 1-somite stage Tg(dusp:EGFP)pt6 zebrafish assessed as increase in dusp6 FGF target gene expression in mid-hindbrain boundary at 10 uM by RT-PCR
[8] = organism: Danio rerio; assay: Inhibition of dusp7 gene expression in Tg(dusp:EGFP)pt6 zebrafish embryos; format: functional; details: Embryo
[9] = biological target: T2, Dual specificity protein phosphatase 6 (Homo sapiens); assay: Inhibition of Dusp6 in Tg(dusp:EGFP)pt6 zebrafish assessed as increase in spry4 gene expression at 10 uM by RT-PCR
[10] = organism: Danio rerio; assay: Increase in cardiac cmlc2 expression in 18-somite stage Tg(dusp:EGFP)pt6 zebrafish embryo
[11] = biological target: T2, Dual specificity protein phosphatase 6 (Homo sapiens); assay: Inhibition of Dusp6 in 1-cell stage Tg(dusp:EGFP)pt6 zebrafish embryos injected with spry4 mRNA assessed as sef gene expression restoring at 5 uM
Summary of the method: (§1)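 Embryos were injected at the 1-2 cell stage with 500 pg of spry4 or XFD mRNA. They were exposed to 5 μM compound at the 1000-cell stage and fixed at shield stage. sef expression was then assessed by in situ hybridization.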

[12] = biological target: T2, Dual specificity protein phosphatase 6 (Homo sapiens); assay: Inhibition of Dusp6 in 10-somite stage Tg(dusp:EGFP)pt6 zebrafish assessed as increase in dusp6 FGF target gene expression in mid-hindbrain boundary at 10 uM by RT-PCR
[13] = biological target: T2, Dual specificity protein phosphatase 6 (Homo sapiens); assay: Inhibition of Dusp6 in Tg(dusp:EGFP)pt6 zebrafish assessed as increase in engrailed 2b in prospective mid-hindbrain boundary at 10 uM by RT-PCR
[14] = organism: Danio rerio; assay: Induction of cardiac tissue expansion in larval stage Tg(dusp:EGFP)pt6 zebrafish embryo after 8 hrs; format: functional, tissue-based
[15] = biological target: T2, Dual specificity protein phosphatase 6 (Homo sapiens); assay: Inhibition of Dusp6 in Tg(dusp:EGFP)pt6 zebrafish embryo assessed as reduction in etv2 gene expression
[16] = biological target: T2, Dual specificity protein phosphatase 6 (Homo sapiens); assay: Inhibition of Dusp6 basal phosphatase activity using 3-o-methylfluoro-rescein phosphate substrate in presence of ERK protein; details: concentration not given here
Summary of the method: (§2)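 Recombinant Dusp6 activity was followed as dephosphorylation of the small-molecule substrate 3-O-methylfluorescein phosphate, with or without ERK2 present to stimulate catalysis.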

[17] = biological target: T2, Dual specificity protein phosphatase 6 (Homo sapiens); assay: Inhibition of Dusp6 in Tg(dusp:EGFP)pt6 zebrafish assessed as increase in FGF-signaling mediated d2EGFP fluorescence at 10 uM after 2 hrs
Summary of the method: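 Tg(dusp6:EGFP)pt6 embryos from natural crosses were raised at 28.5°C to 24 hpf, then placed five per well in E3. Compound was added at 10 μM in 0.5% DMSO, with 0.5% DMSO as vehicle control. d2EGFP intensity was scored visually against vehicle-treated embryos. Assays were run three times, and at least four of five embryos had to share the phenotype.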

[18] = biological target: T4, Dual specificity protein phosphatase 5 (Homo sapiens) (UniProt Q16690); assay: Inhibition of Dusp5
T4 sequence (whole entry): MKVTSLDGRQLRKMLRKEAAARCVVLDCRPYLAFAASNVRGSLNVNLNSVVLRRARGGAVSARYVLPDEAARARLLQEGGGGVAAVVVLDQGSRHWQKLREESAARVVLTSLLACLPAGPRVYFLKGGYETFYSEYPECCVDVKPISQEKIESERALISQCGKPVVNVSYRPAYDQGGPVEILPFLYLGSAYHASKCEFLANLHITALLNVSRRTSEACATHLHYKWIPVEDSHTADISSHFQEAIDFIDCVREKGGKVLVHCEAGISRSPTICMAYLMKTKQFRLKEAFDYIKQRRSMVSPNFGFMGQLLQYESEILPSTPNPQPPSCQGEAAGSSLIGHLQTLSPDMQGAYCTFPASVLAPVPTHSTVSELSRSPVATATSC

[19] = biological target: T2, Dual specificity protein phosphatase 6 (Homo sapiens); assay: Inhibition of Dusp6 in Tg(dusp:EGFP)pt6 zebrafish assessed as increase in il17rd gene expression at 10 uM by RT-PCR
[20] = biological target: T5, Dual specificity protein phosphatase 1 (Homo sapiens, UniProt P28562); assay: Inhibition of Myc-tagged human Dusp1 expressed in TPA-induced human HeLa cells assessed as decrease in dephosphorylation of pERK measured by immunostaining; format: cell-based
T5 sequence (P28562 whole entry): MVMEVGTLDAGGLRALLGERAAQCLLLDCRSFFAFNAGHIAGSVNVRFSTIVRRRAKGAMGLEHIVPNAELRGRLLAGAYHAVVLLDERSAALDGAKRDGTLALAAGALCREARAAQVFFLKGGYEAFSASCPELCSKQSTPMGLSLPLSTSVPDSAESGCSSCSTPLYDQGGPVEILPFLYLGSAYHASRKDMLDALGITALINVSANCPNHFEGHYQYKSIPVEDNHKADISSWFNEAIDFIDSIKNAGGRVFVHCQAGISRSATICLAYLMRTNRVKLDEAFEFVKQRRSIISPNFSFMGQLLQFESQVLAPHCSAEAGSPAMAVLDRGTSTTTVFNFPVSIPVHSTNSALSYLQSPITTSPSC
Summary of the method: (§3)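 HeLa cells (2,000 per collagen-coated well; DMEM, 10% FBS, 37°C, 5% CO2) were transfected with human c-Myc-Dusp1 or c-Myc-Dusp6. After 20 h, quadruplicate wells received ten two-fold concentrations of compound for 15 min, then TPA (500 ng/ml) for 15 min. Cells were fixed and immunostained for pERK and c-Myc, and 1000 Myc-gated cells were imaged. pERK restoration was expressed as Kolmogorov-Smirnov values normalized to vehicle-treated transfected wells. Six independent experiments were run.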

[21] = organism: Danio rerio; assay: Increase in cardiac myl7 expression in 18-somite stage Tg(dusp:EGFP)pt6 zebrafish embryo
[22] = biological target: T2, Dual specificity protein phosphatase 6 (Homo sapiens); assay: Inhibition of Dusp6 basal phosphatase activity using 3-o-methylfluoro-rescein phosphate substrate at 10:1 enzyme to ERK protein ration; details: concentration not given here
[23] = Increase in transcription factor gata4 gene in Tg(dusp:EGFP)pt6 zebrafish embryo anterior lateral plate mesoderm; format: functional, Danio rerio
[24] = Increase in transcription factor nkx2.5 gene in Tg(dusp:EGFP)pt6 zebrafish embryo anterior lateral plate mesoderm; format: functional, Danio rerio
[25] = biological target: T2, Dual specificity protein phosphatase 6 (Homo sapiens); assay: Inhibition of Dusp6 in 10-somite stage Tg(dusp:EGFP)pt6 zebrafish assessed as increase in dusp6 FGF target gene expression in tailbud at 10 uM by RT-PCR
[26] = biological target: T6, Dual specificity protein phosphatase 6 (Homo sapiens, UniProt Q16828); assay: Inhibition of Myc-tagged human Dusp6 expressed in TPA-induced human HeLa cells assessed as decrease in dephosphorylation of pERK measured by immunostaining; format: cell-based; summary of the method: as §3
T6 sequence (Q16828 whole entry): T2 sequence (whole entry)

[27] = biological target: T2, Dual specificity protein phosphatase 6 (Homo sapiens); assay: Inhibition of Dusp6 in 10-somite stage Tg(dusp:EGFP)pt6 zebrafish assessed as increase in dusp6 FGF target gene expression in rhombomere 4 at 10 uM by RT-PCR
[28] = biological target: T2, Dual specificity protein phosphatase 6 (Homo sapiens); assay: Inhibition of Dusp6 in Tg(dusp:EGFP)pt6 zebrafish embryo assessed as reduction in scl gene expression; details: concentration not given here
[29] = organism: Danio rerio; assay: Inhibition of dusp4 gene expression in Tg(dusp:EGFP)pt6 zebrafish embryos; format: functional; details: Embryo
[30] = organism: Danio rerio; assay: Inhibition of dusp22a gene expression in Tg(dusp:EGFP)pt6 zebrafish embryos; format: functional; details: Embryo
[31] = biological target: T2, Dual specificity protein phosphatase 6 (Homo sapiens); assay: Inhibition of Dusp6 basal phosphatase activity using 3-o-methylfluoro-rescein phosphate substrate; summary of the method: as §2
[32] = biological target: T2, Dual specificity protein phosphatase 6 (Homo sapiens); assay: Inhibition of Myc-tagged human Dusp6 expressed in TPA-induced human HeLa cells assessed as decrease in dephosphorylation of pERK measured at 100 uM by immunostaining; format: cell-based
[33] = biological target: T2, Dual specificity protein phosphatase 6 (Homo sapiens); assay: Inhibition of Dusp6 in 1-cell stage Tg(dusp:EGFP)pt6 zebrafish embryos injected with XFD mRNA assessed as sef gene expression restoring at 5 uM; summary of the method: as §1
[34] = organism: Danio rerio; assay: Inhibition of dusp5 gene expression in Tg(dusp:EGFP)pt6 zebrafish embryos; format: functional; details: Embryo
[35] = biological target: T2, Dual specificity protein phosphatase 6 (Homo sapiens); assay: Inhibition of […] in Tg(dusp:EGFP);ace mutant zebrafish assessed as increase in FGF-signaling mediated d2EGFP fluorescence in mid-hindbrain boundary at 10 uM after 2 hrs
[36] = biological target: Dual specificity protein phosphatase 3 (Homo sapiens, UniProt P51452); assay: Inhibition of Dusp3/VHR
[37] = biological target: T7, Dual specificity protein phosphatase 1 (Homo sapiens) (UniProt P28562); assay: Inhibition of Myc-tagged human Dusp1 expressed in TPA-induced human HeLa cells assessed as decrease in dephosphorylation of pERK measured at 100 uM by immunostaining; format: cell-based
T7 sequence (whole entry): T5 sequence (P28562 whole entry)

Dual specificity protein phosphatase 3, sequence (P51452 whole entry): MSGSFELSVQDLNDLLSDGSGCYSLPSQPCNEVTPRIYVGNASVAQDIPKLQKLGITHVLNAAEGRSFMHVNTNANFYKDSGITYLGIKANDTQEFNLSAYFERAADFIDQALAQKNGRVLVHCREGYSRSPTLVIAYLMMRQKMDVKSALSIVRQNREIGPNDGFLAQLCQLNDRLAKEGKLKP

IC50 [1]: Not Active
inhibition [4]: Active
inhibition [5]: Active
IC50 [6]: Not Active
inhibition [7]: Active
inhibition [9]: Active
inhibition [11]: inactive
inhibition [12]: Active
inhibition [13]: Active
inhibition [15]: Active
inhibition [16]: 57%
inhibition [17]: Dose-dependent effect
inhibition [18]: inactive
inhibition [19]: Active
pIC50 [20]: 4.94
inhibition [22]: 30%
inhibition [25]: Active
pIC50 [26]: 4.91
inhibition [27]: Active
inhibition [28]: 93%
inhibition [31]: inactive
inhibition [32]: Active
inhibition [33]: inactive
inhibition [35]: inactive
IC50 [36]: Not Active
Structure (SMILES): O=C1/C(=C/c2ccccc2)C(NC2CCCCC2)c2ccccc21 (stereo not drawn)
Activity [2]: 32%
inhibition [3]: Active
inhibition [8]: Active
Activity [10]: 81%
Activity [14]: Active
Activity [21]: 81%
Activity [23]: 81%
Activity [24]: 91%
inhibition [29]: Active
inhibition [30]: Active
inhibition [34]: Active

inhibition [37]: inactive
inhibition [32]: inactive
Structure (SMILES): O=C1CC(NC2CCCCC2)c2ccccc21 (stereo not drawn)
